# Measured values published in ChEMBL document CHEMBL1124559, “Synthesis and antiviral activity of the enantiomeric forms of carba-5-iodo-2'-deoxyuridine and carba-(E)-5-(2-bromovinyl)-2'-deoxyuridine” (1989).
# Legend:
# Format in all cases: functional
# Oryctolagus cuniculus [1] = species on record: Oryctolagus cuniculus; experiment: Antiviral activity against F strain of herpes simplex virus-1 in primary rabbit kidney cell cultures
# How it was run: (§1)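 Confluent cell monolayers in microtiter trays infected with 100 CCID50 of virus (1 CCID50 = dose infecting 50% of cultures); after 1 h adsorption, residual virus removed and cultures incubated with varying compound concentrations. Cytopathogenicity scored once complete in untreated infected controls; value is concentration reducing virus-induced cytopathogenicity by 50%, averaged over three to four separate experiments.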
# Oryctolagus cuniculus [2] = species on record: Oryctolagus cuniculus; experiment: Antiviral activity against KOS strain of herpes simplex virus-1 in primary rabbit kidney cell cultures; how it was run: as §1
# Oryctolagus cuniculus [3] = species on record: Oryctolagus cuniculus; experiment: Antiviral activity against G strain of herpes simplex virus-2 in primary rabbit kidney cell cultures; how it was run: as §1
# Oryctolagus cuniculus [4] = species on record: Oryctolagus cuniculus; experiment: Antiviral activity against McIntyre strain of herpes simplex virus-1 in primary rabbit kidney cell cultures; how it was run: as §1
# Oryctolagus cuniculus [5] = species on record: Oryctolagus cuniculus; experiment: Antiviral activity against Vaccinia virus in primary rabbit kidney cell cultures; how it was run: as §1
# Oryctolagus cuniculus [6] = species on record: Oryctolagus cuniculus; experiment: Antiviral activity against VMW 1837 strain of thymidine kinase deficient (TK-) herpes simplex virus-1 in primary rabbit kidney cell cultures; how it was run: as §1
# Oryctolagus cuniculus [7] = species on record: Oryctolagus cuniculus; experiment: Antiviral activity against B2006 strain of thymidine kinase deficient (TK-) herpes simplex virus-1 in primary rabbit kidney cell cultures; how it was run: as §1
# Oryctolagus cuniculus [8] = species on record: Oryctolagus cuniculus; experiment: Antiviral activity against Lyons strain of herpes simplex virus-2 in primary rabbit kidney cell cultures; how it was run: as §1
# Oryctolagus cuniculus [9] = species on record: Oryctolagus cuniculus; experiment: Minimum cytotoxic concentration required to cause a microscopically detectable alteration of rabbit kidney cell morphology
# How it was run: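 Cell cultures exposed to varying compound concentrations; value is concentration required to cause microscopically detectable alteration of cell morphology.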
# Oryctolagus cuniculus [10] = species on record: Oryctolagus cuniculus; experiment: Antiviral activity against 196 strain of herpes simplex virus-2 in primary rabbit kidney cell cultures; how it was run: as §1
# Oryctolagus cuniculus [11] = species on record: Oryctolagus cuniculus; experiment: Antiviral activity against Vesicular stomatitis virus in primary rabbit kidney cell cultures; how it was run: as §1
# [12] = Oryctolagus cuniculus, read-out: MIC
Structure (SMILES),MIC (Oryctolagus cuniculus [1]) [µg/mL],MIC (Oryctolagus cuniculus [2]) [µg/mL],MIC (Oryctolagus cuniculus [3]) [µg/mL],MIC (Oryctolagus cuniculus [4]) [µg/mL],MIC (Oryctolagus cuniculus [5]) [µg/mL],MIC (Oryctolagus cuniculus [1]; [12]) [µg/mL],MIC (Oryctolagus cuniculus [2]; [12]) [µg/mL],MIC (Oryctolagus cuniculus [6]) [µg/mL],MIC (Oryctolagus cuniculus [3]; [12]) [µg/mL],MIC (Oryctolagus cuniculus [7]) [µg/mL],MIC (Oryctolagus cuniculus [4]; [12]) [µg/mL],MIC (Oryctolagus cuniculus [8]) [µg/mL],MIC (Oryctolagus cuniculus [5]; [12]) [µg/mL],MCC (Oryctolagus cuniculus [9]) [µg/mL],MIC (Oryctolagus cuniculus [10]) [µg/mL],MIC (Oryctolagus cuniculus [11]) [µg/mL]
O=c1[nH]c(=O)n([C@@H]2C[C@H](CO)[C@@H](O)C2)cc1I (racemic),0.1,0.1,20,0.1,150,–,–,–,–,–,–,–,–,–,–,–
O=c1[nH]c(=O)n([C@H]2C[C@H](O)[C@@H](CO)O2)cc1I [IDOXURIDINE],–,–,–,–,–,0.07,0.1,> 400,0.4,> 400,0.1,1,0.2,> 400,2,> 400
O=c1[nH]c(=O)n([C@@H]2C[C@H](CO)[C@@H](O)C2)cc1I (stereo in doubt; (-)),7,1,70,20,>400,–,–,–,–,–,–,–,–,–,–,–
O=c1[nH]c(=O)n([C@@H]2C[C@H](CO)[C@@H](O)C2)cc1I (stereo in doubt; (+)),0.07,0.07,10,0.2,40,–,–,> 400,–,> 400,–,> 400,–,> 400,> 400,> 400
O=c1[nH]c(=O)n([C@H]2C[C@H](O)[C@@H](CO)O2)cc1/C=C/Br [BRIVUDINE],–,–,–,–,–,0.02,0.01,> 400,2,150,0.025,7,15,> 400,70,> 400
